Consider 16 molecules from ChEMBL document CHEMBL1135752, “Pyrazolopyrimidine-2,4-dione sulfonamides: novel and selective calcitonin inducers” (J Med Chem, 2002).

Assay [1] can be described thus: Ability to increase Human calcitonin secretion. It counts as functional. The gist of the method: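 Calcitonin secretion assay with radioimmunoassay read-out, measuring the rise in cellular levels and secretion of human CT. Compound tested at 30 µM. Value is the ratio of secretion with compound to secretion in untreated control; average precision error reported as 10-33%.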

Assay [2] can be described thus: Increased transcription of human calcitonin luciferase reporter gene at 30 uM. It counts as functional. Summed up: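 Luciferase reporter gene under control of the human calcitonin gene/promoter, used to measure transcription activation. Compound tested at 30 µM. Read-out is the transcription activation ratio: luciferase activity with compound divided by luciferase activity in untreated control.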
On the technique in general: A reporter such as luciferase makes a cellular process visible.

In assay [3] the target is T1, Phosphodiesterase 4 (Homo sapiens, UniProt P27815+Q08499+Q07343+Q08493). Description: Percent Rolipram activity of a standard U937 cell phosphodiesterase 4 (PDE4) enzyme assay at 30 uM of compound. Format: cell-based. The note with it: U-937. Summed up:
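U937 cell PDE4 enzyme assay with compound at 30 µM. Activity is scaled and reported as percent of rolipram activity.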

Assay [4] addresses T1, Phosphodiesterase 4. Kind of assay: Inhibition of phosphodiesterase 4 (PDE4). Format: protein assay.

With `CCCCn1c(=O)c2c(ncn2CC(C)=O)n(CCCC)c1=O`, the CTS increase in assay [1] stood at 3.5. Further, the CT-luci TAR in assay [2] came to 2.1 T/C. In addition, at Phosphodiesterase 4 [3], the Activity was determined as 100%.

For `CCCCn1c(=O)c2cn(S(C)(=O)=O)nc2n(CCCC)c1=O`, the CTS increase in assay [1] turned out to be 3.9. Besides, in assay [2], the CT-luci TAR was determined as 1.8 T/C. At Phosphodiesterase 4 [3], the Activity was determined as 93%.

For `CCCCn1c(=O)c2nn(S(C)(=O)=O)cc2n(CCCC)c1=O`, in assay [1], the CTS increase was 0.9. Besides, the CT-luci TAR in assay [2] is 2.1 T/C. Besides, on Phosphodiesterase 4 [3], the Activity came out at 60%.

For the molecule `CCCCn1c(=O)c2nn(S(=O)(=O)c3cc(Cl)c(Cl)s3)cc2n(CCCC)c1=O`, in assay [1], the CTS increase came out at 3.4. The CT-luci TAR in assay [2] was 1.7 T/C. The molecule also displayed an Activity at Phosphodiesterase 4 [3] of 59%.

For orientation: IC50 means the concentration that inhibits the measured activity by half. A high value points to weaker potency in that assay. `CCCCn1c(=O)c2cn(S(=O)(=O)CCCCl)nc2n(CCCC)c1=O` registered a concentration for half-maximal inhibition (IC50) at Phosphodiesterase 4 [4] of 4.9 µM. Moreover, the CTS increase in assay [1] is 2.7. In addition, the CT-luci TAR in assay [2] was determined as 1.9 T/C. This molecule returned an Activity at Phosphodiesterase 4 [3] of 66%.

For `CCCCn1c(=O)c2nn(S(=O)(=O)c3cccc(C(F)(F)F)c3)cc2n(CCCC)c1=O`, the CTS increase in assay [1] amounted to 3.8. The CT-luci TAR in assay [2] is 1.8 T/C. This molecule also yielded an Activity on Phosphodiesterase 4 [3] of 32%.

With `CCCCn1c(=O)c2cn(S(=O)(=O)c3cccc4cccnc34)nc2n(CCCC)c1=O`, the CTS increase in assay [1] stood at 4.8. The CT-luci TAR in assay [2] stood at 2.9 T/C. On Phosphodiesterase 4 [3], this molecule gave an Activity of 96%.

On to `CCCCn1c(=O)c2nn(S(=O)(=O)CCCCl)cc2n(CCCC)c1=O`, for which, at Phosphodiesterase 4 [4], the IC50 worked out at 4.9 µM. Further, in assay [1], the CTS increase worked out at 4.4. In addition, in assay [2], the CT-luci TAR worked out at 1.3 T/C. Further, at Phosphodiesterase 4 [3], the Activity was found to be 69%.

Take `CCCCn1c(=O)c2cn(S(=O)(=O)c3cc(Cl)c(Cl)s3)nc2n(CCCC)c1=O`: the CTS increase in assay [1] came out at 3. Also, in assay [2], the CT-luci TAR was 3.2 T/C. At Phosphodiesterase 4 [3], this molecule showed an Activity of 16%.

With `CCCCn1c(=O)c2cn(S(=O)(=O)Cc3ccccc3)nc2n(CCCC)c1=O`, the CTS increase in assay [1] came to 3.4. Besides, the CT-luci TAR in assay [2] was determined as 2 T/C. The same molecule returned an Activity at Phosphodiesterase 4 [3] of 52%.

For `CCCCn1c(=O)c2cn(S(=O)(=O)c3ccccc3C#N)nc2n(CCCC)c1=O`, the CTS increase in assay [1] was 3.4. Moreover, in assay [2], the CT-luci TAR is 3.6 T/C. For the same molecule, the Activity at Phosphodiesterase 4 [3] stood at 32%.

For `CCCCn1c(=O)c2nn(S(=O)(=O)Cc3ccccc3)cc2n(CCCC)c1=O`, in assay [1], the CTS increase is 2.6. For the same molecule, the CT-luci TAR in assay [2] amounted to 1.5 T/C. Also, the Activity at Phosphodiesterase 4 [3] turned out to be 65%.

As to `CCCCn1c(=O)c2nn(S(=O)(=O)c3cccc4cccnc34)cc2n(CCCC)c1=O`, the CTS increase in assay [1] was 3.8. For the same molecule, the CT-luci TAR in assay [2] is 2.2 T/C. In addition, the Activity at Phosphodiesterase 4 [3] came out at 59%.

For `CCCCn1c(=O)c2nn(S(=O)(=O)c3ccc4ccccc4c3)cc2n(CCCC)c1=O`, in assay [1], the CTS increase was found to be 4.9. Also, the CT-luci TAR in assay [2] came out at 1.8 T/C. In addition, the Activity on Phosphodiesterase 4 [3] was 66%.

Regarding `CCCCn1c(=O)c2cn(S(=O)(=O)c3ccc(C(C)(C)C)cc3)nc2n(CCCC)c1=O`, the CTS increase in assay [1] was 2.9. In assay [2], the CT-luci TAR came to 2.6 T/C. The molecule further showed an Activity on Phosphodiesterase 4 [3] of 57%.

Turning to `CCCCn1c(=O)c2nn(S(=O)(=O)c3ccc(C(C)(C)C)cc3)cc2n(CCCC)c1=O`, the CTS increase in assay [1] came out at 4.5. Further, the CT-luci TAR in assay [2] was found to be 2.3 T/C. The molecule also yielded an Activity at Phosphodiesterase 4 [3] of 37%.
